Compound activity deposited in PubChem BioAssay by several laboratories.
PAFAH1B3 inh – PAFAH1B3 enzyme inhibitors, primary screen, biochemical, fluorescence polarization, human. Platelet-activating factor acetylhydrolase IB subunit alpha1 (Homo sapiens), Q15102. recombinant PAFAH1B3, FP-rhodamine probe. inhibition, % at 3.39 µM. 0.28% of 340,000 active. AID 492972, 2010;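 active = inhibition above the screen-wide average of all tested compounds plus 3 SD, cut at about 25% in these data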;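 also: 0% = enzyme with DMSO only and 100% = wells lacking PAFAH1B3 protein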
Target sequence (Q15102 whole entry, looked up): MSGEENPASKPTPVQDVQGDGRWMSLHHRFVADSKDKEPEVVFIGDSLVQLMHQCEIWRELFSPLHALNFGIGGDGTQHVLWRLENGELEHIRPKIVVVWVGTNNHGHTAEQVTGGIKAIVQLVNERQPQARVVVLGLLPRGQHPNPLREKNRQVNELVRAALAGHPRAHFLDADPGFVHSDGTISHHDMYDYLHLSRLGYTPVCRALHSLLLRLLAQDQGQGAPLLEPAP
PAFAH2 inh – PAFAH2 enzyme inhibitors, primary screen, biochemical, fluorescence polarization, human; recombinant PAFAH2, FP-rhodamine activity probe; AID 492956, 2010; inhibition, % at 3.39 µM; 0.99% of 340,000 active;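 active = inhibition above the mean over all tested compounds plus 3 SD, cut at about 30% in these data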;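 also: inhibitors block probe labeling of enzyme so polarization drops; 0% = enzyme with DMSO and 100% = wells lacking PAFAH2 protein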
pPAFAH FP inh – pPAFAH enzyme inhibitors, primary screen, biochemical, fluorescence polarization, human | recombinant pPAFAH, FP-rhodamine probe fluorescence polarization | inhibition, % at 3.39 µM | 1.5% of 330,000 active;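 active = inhibition above the mean inhibition across the screen plus 3 SD, cut at about 25% in these data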;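 also: inhibitors block binding of the rhodamine activity-based probe so polarization drops; 0% = enzyme with DMSO and 100% = wells lacking pPAFAH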
Apaf1 inhib – inhibitors of human Apaf-1 apoptosome, primary screen, biochemical, DEVD-Rh110 fluorescence, uHTS | reconstituted apoptosome caspase-3 activity | inhibition, % at 20 µM | 0.71% of 330,000 active; active = inhibition of at least 40% at 20 µM;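 also: plate controls were DMSO wells for no effect and DEVD-CHO caspase inhibitor wells for full effect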
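Medium: Hepes buffer, pH 7.5 / System: biochemical Apaf-1 apoptosome reconstitution / Measured by: Rh110 fluorescence, excitation 480 nm, emission 540 nm / Times: compound with Apaf-1, dATP, procaspase-3 30 min, then 50 min reaction, room temperature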
PAFAH1B2 inh – PAFAH1B2 enzyme inhibitors, primary screen, biochemical, fluorescence polarization, human. Platelet-activating factor acetylhydrolase IB subunit alpha2 (Homo sapiens), P68402. recombinant PAFAH1B2, FP-rhodamine activity probe. inhibition, % at 3.39 µM. 1.2% of 340,000 active. AID 492953, 2010;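 active = inhibition above the mean of all tested compounds plus 3 SD, cut at about 24% in these data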;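 also: 0% = enzyme with DMSO and 100% = wells lacking PAFAH1B2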
Target sequence (P68402 whole entry, looked up): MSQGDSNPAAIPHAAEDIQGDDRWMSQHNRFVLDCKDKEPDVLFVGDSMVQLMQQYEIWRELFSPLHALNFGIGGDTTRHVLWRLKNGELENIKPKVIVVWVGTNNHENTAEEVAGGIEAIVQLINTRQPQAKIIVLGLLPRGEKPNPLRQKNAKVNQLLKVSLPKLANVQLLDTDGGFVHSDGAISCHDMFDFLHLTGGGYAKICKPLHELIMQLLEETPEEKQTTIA
pPAFAH confirm – pPAFAH (PLA2G7) enzyme inhibitors, confirmation, biochemical, fluorescence polarization, human; 72% of 2,300 active; inhibition, % at 3.39 µM; AID 463230, 2010; shares compounds with pPAFAH FP inh; recombinant pPAFAH, FP-Rh probe fluorescence polarization;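 active = mean inhibition of the triplicate above the hit cutoff set for the earlier primary screen, cut at about 25% in these data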;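 also: 0% = enzyme with DMSO and 100% = wells lacking pPAFAH enzyme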
Apaf-1 inh conf2 – Apaf-1 inhibitors, single-dose retest, confirmation, biochemical, fluorescence, DEVD-Rh110, 20 µM; AID 504614, 2011; reconstituted apoptosome, caspase-3 DEVD-Rh110 fluorescence; 25% of 1,800 active; inhibition, % at 20 µM; shares compounds with Apaf1 inhib;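 active = mean inhibition of at least 40% at 20 µM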;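 also: plate controls were DMSO wells for no effect and DEVD-CHO caspase inhibitor control wells for full effect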
Rh110 interf inh – Rh110 fluorescence interference by putative Apaf-1 inhibitors, confirmation, artefact control for Apaf-1 inhibitor project, biochemical, 20 µM; activation (fluorescence interference), % at 20 µM; AID 504615, 2011; quenched caspase reaction; 1,800 tested, under 10 active; shares compounds with Apaf1 inhib;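 active = signal rise of 40% or more at 20 µM, treated as a fluorescence artifact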
Apaf1 inh interf – fluorescence interference of Apaf-1 inhibitor hits, dose response, artefact control for Apaf-1 inhibitor project. IC50, µM. shares compounds with Apaf1 inhib. AID 588538, 2011. fluorescence interference counterscreen, Apaf-1 assay format. 460 tested, under 10 active; call rule not given here
PAFAH2 FP conf – PAFAH2 enzyme inhibitors, confirmation, biochemical, fluorescence polarization, human | shares compounds with PAFAH2 inh | recombinant PAFAH2, FP-rhodamine activity probe | inhibition, % at 3.39 µM | 65% of 2,300 active;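 active = mean inhibition over three repeats above a set limit taken from the earlier primary screen, cut at about 30% in these data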;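 also: inhibitor blocks binding of rhodamine activity probe so polarization falls; 0% = enzyme with DMSO and 100% = wells lacking PAFAH2 protein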
Numbers without * were called inactive; . = no result shown. The list is not random: actives were taken first. Their share in the collection is about 3.1%.

SMILES | PAFAH1B3 inh | PAFAH2 inh | pPAFAH FP inh | Apaf1 inhib | PAFAH1B2 inh | pPAFAH confirm | Apaf-1 inh conf2 | Rh110 interf inh | others
Cc1cccc(NC(=O)NCc2ccc3c(c2)cc(C)n3C)c1 | 4 | 9 | -2 | 54* | -6 | . | -2 | -2
CN(C)C(=O)CSc1ccccc1C(=O)OCC(=O)NC1CC1 | 6 | 6 | 3 | -2 | 1 | . | . | .
CC1(C)O[C@@H](CC(=O)O)[C@]23CO[C@H](C(=O)[C@]4(C)C2CC[C@@]2(C)[C@H](c5ccoc5)OC(=O)C5O[C@]524)[C@@H]13 (stereo partly drawn) | 0 | 4 | 3 | 4 | 5 | . | . | .
CC(Sc1nncn1C)C(=O)Nc1ccc(N2CCCCC2)cc1 (stereo not drawn) | 6 | -6 | -5 | 12 | 1 | . | . | .
COc1cc([N+](=O)[O-])cc(/C=N/NC(=O)C(C)Nc2cccc3ccccc23)c1O (stereo not drawn) | 14 | 2 | 40* | 93* | 8 | 59* | 21 | 0
COc1cc(NS(=O)(=O)c2ccc(Nc3nc(-c4cccc([N+](=O)[O-])c4)cs3)cc2)nc(OC)n1 | 16 | 43* | 47* | 10 | 17 | 69* | . | . | PAFAH2 FP conf=27
CN(C)c1ccc(C(=S)N2CCCC2)cc1Br | 3 | 2 | 9 | 2 | 3 | . | . | .
N#Cc1c(N2CCCC(O)C2)nc(N)c2c(N)nc3c(c12)CC(=O)N3C12CC3CC(CC(C3)C1)C2 (stereo not drawn) | 51* | 46* | 45* | 98* | 46* | 22 | 44* | 6 | Apaf1 inh interf=>100
CCOC(=O)C(C(=O)OCC)c1cc(Br)c2noc3c2c1C(=O)c1ccccc1-3 | 22 | 28 | 70* | 89* | 7 | 11 | 74* | -7 | Apaf1 inh interf=>100
COc1cccc(-n2c(SCc3cc(=O)oc4cc(O)c(O)cc34)nc3ccccc3c2=O)c1 | 16 | 64* | 94* | . | 2 | 92* | . | . | PAFAH2 FP conf=54*
CCOc1cc(/C=C2\C(=O)N(CCC#N)N=C2C)ccc1OCC(N)=O | 4 | -4 | 4 | 58* | 4 | . | 4 | -10
COC(=O)C1=C(C)N(Cc2ccccc2)C(=O)N[C@H]1c1cccc(C(F)(F)F)c1 | 1 | -1 | 3 | 25 | -2 | . | . | .
COc1ccc(/C=N/N2C(C)CCCC2C)cc1O (stereo not drawn) | 4 | -4 | -2 | 3 | 3 | . | . | .
O=C(NCC(=O)N1CCN(Cc2ccccc2)CC1)c1ccc(Br)o1 | 0 | -2 | 5 | 1 | 1 | . | . | .
Nc1ccc2nc(-c3cccc(-c4nc5ccc(N)cc5[nH]4)n3)[nH]c2c1 | 30* | 13 | 35* | 40* | 32* | 54* | 16 | 21
CCCc1cc(=O)oc2c(C)c(OCC(=O)Nc3cccnc3)ccc12 | 9 | 4 | 3 | 1 | 1 | . | . | .
NC(=O)C1CCN(C2=C(NS(=O)(=O)c3ccc(Br)cc3)C(=O)c3ccccc3C2=O)CC1 | 8 | 8 | 8 | 66* | 11 | . | 48* | 14 | Apaf1 inh interf=>100
Cc1[nH]c2c(C)cccc2c(=O)c1CN1CCCCCC1 | 0 | -3 | 4 | 7 | -6 | . | . | .
COc1cccc2c1C(=O)c1c(O)c3c(c(O)c1C2=O)C[C@@](O)(C(=O)CO)C[C@@H]3O[C@H]1C[C@H](N)[C@H](O)[C@H](C)O1 | 19 | 46* | 58* | 58* | 41* | 45* | 61* | 0 | Apaf1 inh interf=>100
C#CCOCCOCCOCCNc1nc(N2CCN(C(=O)C(Cc3ccc(O)cc3)n3cc(C(N)CC(C)C)nn3)CC2)nc(N2CCN(C(=O)C(Cc3cc4ccccc4[nH]3)n3cc(C(N)Cc4ccc(O)cc4)nn3)CC2)n1 (stereo not drawn) | . | . | 0 | 35 | . | . | . | .
O=C(c1ccccc1)c1ccc2nc(-c3ccco3)c(-c3ccco3)nc2c1 | 32* | 31* | 58* | 41* | 6 | 43* | 27 | 8
Cc1cccc(C(=O)NCC(=O)OCC(=O)NC2CCCCCCC2)c1 | 7 | 1 | 13 | 10 | 3 | . | . | .
CCN(C1CCCCC1)S(=O)(=O)c1ccc(S(=O)(=O)NCc2ccncc2)cc1 | -2 | -1 | 0 | 0 | 15 | . | . | .
N#Cc1c(-c2ccccc2)nc(SCC(=O)NC2CCCCC2)[nH]c1=O | 5 | -4 | 1 | -8 | 8 | . | . | .
COC(=O)/C(=C/Nc1ccc(O)cc1)[N+](=O)[O-] | 5 | -6 | 37* | 91* | 5 | 2 | 16 | 12
SMILES | PAFAH1B3 inh | PAFAH2 inh | pPAFAH FP inh | Apaf1 inhib | PAFAH1B2 inh | pPAFAH confirm | Apaf-1 inh conf2 | Rh110 interf inh | others
Cc1ccc(NC2=C/C(=N/S(=O)(=O)c3cccs3)c3ccccc3C2=O)cc1 | 45* | 4 | 53* | 92* | 1 | 65* | 95* | 7 | Apaf1 inh interf=>100
CCCNc1c(F)c(F)c2c(C)c3ccccc3nc2c1F | 12 | 20 | 35* | 51* | 6 | 20 | 33 | 4
CCCCOc1cc(NCc2ccccc2)c2ncn(C(C)C)c2c1 | 12 | 12 | 36* | 61* | 7 | 39* | 47* | 14 | Apaf1 inh interf=>100
Cc1ccc(S(=O)(=O)CC(=O)Nc2ccc3nc(C)sc3c2)cc1 | 2 | 6 | 1 | -2 | 3 | . | . | .
COC(=O)c1ccccc1NC1=C/C(=N\S(=O)(=O)c2ccc(C(=O)O)cc2)c2ccccc2C1=O | 71* | 72* | 37* | 95* | 53* | 39* | 97* | 4 | Apaf1 inh interf=>100
Cc1cccc(C)c1NC(=O)COC(=O)c1ccc2c(c1)OCO2 | -4 | 28 | 5 | 10 | 2 | . | . | .
O=c1cc(-c2ccccc2Cl)oc2cccc(O)c12 | 0 | -3 | 8 | 3 | -2 | . | . | .
CC1CCN(C(=O)c2ccccc2SCC(=O)NCC2CCCCC2)CC1 | 14 | 5 | -5 | 19 | 6 | . | . | .
CC(=O)N1CCN(c2ccc(NCc3ccc(-c4cccc(Cl)c4)o3)cc2)CC1 | 8 | 7 | 41* | 43* | 0 | 46* | 19 | 5
